Results on 8 compounds are retold here after ChEMBL document CHEMBL3112542, “Synthesis of triazole-functionalized 2-DOS analogues and their evaluation as A-site binders” (Bioorg Med Chem Lett, 2014).

Values after ≈ are worked out from the molar mass of the structure shown.

The term MIC denotes the lowest concentration found to suppress growth. In general, IC50 refers to the midpoint of a concentration-inhibition curve. Low values mean higher potency, high ones lower potency. By EC50 is commonly meant the concentration at which the effect is half-maximal.

One assay relates to Pseudomonas aeruginosa. Kind of assay: Antimicrobial activity against Pseudomonas aeruginosa ATCC 27853 after 18 hrs by microdilution method. It is filed as functional. The conditions noted are these: ATCC 27853, 18 h.
For a further assay, the system named is Staphylococcus aureus. The assay can be described thus: Antimicrobial activity against Staphylococcus aureus ATCC 29213 after 18 hrs by microdilution method. It is filed as functional. The conditions noted are these: ATCC 29213, 18 h. On the technique in general: Broth dilution looks for growth in wells or tubes with falling amounts of substance.
The next assay has as its system Escherichia coli. The assay can be described thus: Antimicrobial activity against Escherichia coli ATCC 25922 after 18 hrs by microdilution method. Type of assay: functional. To be noted: ATCC 25922, 18 h.
Assay [1] is described as follows: Binding affinity to Escherichia coli rRNA A site after 30 mins by luciferase transcription/translation assay. The method, boiled down:
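Coupled bacterial transcription-translation run in E. coli extract. IC50 taken from 2 replicate experiments per compound, each in duplicate (14%).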

The nature of assay [2]: Binding affinity to 2AP-labeled duplex RNA oligonucleotide ribosomal decoding site (unknown origin) by fluorescence spectrophotometry. Summed up:
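Decoding-site RNA model oligonucleotide with 2-aminopurine replacing flexible A1492. Binding followed by enhancement of 2AP fluorescence emission. Values averaged from 3 replicate experiments per compound (10%).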

Consider `N[C@@H]1C[C@H](NC(=O)NCCO)[C@@H](O)[C@H](OCC(=O)N2CCOCC2)[C@H]1OCc1cn(CCO)nn1`, for which the minimal inhibitory concentration (MIC) was 157 µg/mL (≈ 313 µM) in the assay with Pseudomonas aeruginosa, 78 µg/mL (≈ 156 µM) in the assay on Staphylococcus aureus and 235 µg/mL (≈ 469 µM) in the assay with Escherichia coli. This compound registered a 50% inhibitory concentration (IC50) in assay [1] of 22.6 µM. Moreover, in assay [2] (read-out: EC50), the concentration for a half-maximal effect (EC50) turned out to be 62 µM.
Turning to `NCC[C@H](O)C(=O)N[C@H]1C[C@@H](n2cc(CO)nn2)[C@H](O)[C@@H](O)[C@@H]1O`, the MIC with Pseudomonas aeruginosa is greater than 1000 µg/mL; against Staphylococcus aureus, 60 µg/mL (≈ 174 µM); in the assay on Escherichia coli, greater than 1000 µg/mL. This compound also displayed an IC50 in assay [1] of 66.5 µM. In addition, the EC50 result in assay [2] is “Not Active”.
For the compound `NCC[C@H](O)C(=O)N[C@H]1C[C@@H]2[C@H](OCc3cnnn32)[C@@H](O)[C@@H]1O`, the minimum inhibitory concentration (MIC) against Pseudomonas aeruginosa was greater than 820 µg/mL; in the assay with Staphylococcus aureus it was 102 µg/mL (≈ 312 µM); against Escherichia coli it was greater than 820 µg/mL. In assay [1], this compound displayed an IC50 of 104 µM. Also, the EC50 in assay [2] (read-out: EC50) came out at 0.017 µM.
For `N[C@@H]1C[C@H](N)[C@@H](O)[C@H](OCc2cn(CCO)nn2)[C@H]1OCC(=O)N1CCCCC1`, the results for the minimum inhibitory concentration (MIC) in the assay on Pseudomonas aeruginosa, in the assay on Staphylococcus aureus and with Escherichia coli were greater than 1000 µg/mL, 129 µg/mL (≈ 313 µM) and greater than 1000 µg/mL, respectively. Further, the IC50 in assay [1] came out at 730 µM. Moreover, the half-maximal effective concentration (EC50) in assay [2] (read-out: EC50) was 3 µM.
As to `N[C@H]1C[C@@H](n2cc(CO)nn2)[C@H](O)[C@@H](O)[C@@H]1O`, the MIC was greater than 700 µg/mL with Pseudomonas aeruginosa, 88 µg/mL (≈ 360 µM) in the assay on Staphylococcus aureus and greater than 700 µg/mL against Escherichia coli. This compound also had an IC50 in assay [1] of 468 µM. Also, the EC50 entry in assay [2] is listed as “Not Active”.
Regarding `N[C@H]1C[C@@H]2[C@H](OCc3cnnn32)[C@@H](O)[C@@H]1O` (single isomer, unassigned), the MIC with Pseudomonas aeruginosa is 283 µg/mL (≈ 1250 µM); against Staphylococcus aureus, greater than 565 µg/mL; with Escherichia coli, 283 µg/mL (≈ 1250 µM). This compound came in with a half-maximal inhibitory concentration (IC50) in assay [1] of 317 µM. The concentration for a half-maximal effect (EC50) in assay [2] (read-out: EC50) worked out at 53 µM.
Turning to `NCCCC(=O)N[C@H]1C[C@@H]2[C@H](OCc3cnnn32)[C@@H](O)[C@@H]1O`, the MIC in the assay with Pseudomonas aeruginosa was greater than 870 µg/mL; against Staphylococcus aureus, 109 µg/mL (≈ 350 µM); in the assay with Escherichia coli it was greater than 870 µg/mL. Further, the half-inhibitory concentration (IC50) in assay [1] turned out to be 55.5 µM. Moreover, the concentration for a half-maximal effect (EC50) in assay [2] (read-out: EC50) stood at 22.4 µM.
In the case of `NCC[C@H](O)C(=O)N[C@H]1C[C@@H](N)[C@H](O)[C@@H](O)[C@@H]1O`, the figures for the MIC in the assay with Pseudomonas aeruginosa, against Staphylococcus aureus and against Escherichia coli were greater than 840 µg/mL, 52.5 µg/mL (≈ 199 µM) and greater than 840 µg/mL, respectively. This compound came in with an IC50 in assay [1] of 475 µM. For the same compound, the EC50 in assay [2] (read-out: EC50) turned out to be 8.7 µM.
